From ChEMBL document CHEMBL3098129, “Preparation and evaluation of deconstruction analogues of 7-deoxykalafungin as AKT kinase inhibitors” (Bioorg Med Chem Lett, 2014)
pIC50: −log10 of the molar value.

Legend:
[1] = target: cAMP-dependent protein kinase catalytic subunit alpha (Homo sapiens, UniProt P17612); assay: Inhibition of PKAalpha (unknown origin) using serine/threonine 01 peptide as substrate after 1 hr by FRET based Z'-LYTE assay
Outline: (§1)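 Run with a commercial Z'-LYTE kit, a FRET read-out of the kinase phosphorylating a peptide substrate. It detects functional inhibition of kinase activity regardless of mechanism.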

[2] = target: RAC-alpha serine/threonine-protein kinase (Homo sapiens, UniProt P31749); assay: Inhibition of recombinant AKT1 (unknown origin) using serine/threonine 06 peptide as substrate after 1 hr by FRET based Z'-LYTE assay; outline: as §1
Sequence of RAC-alpha serine/threonine-protein kinase (P31749 whole entry): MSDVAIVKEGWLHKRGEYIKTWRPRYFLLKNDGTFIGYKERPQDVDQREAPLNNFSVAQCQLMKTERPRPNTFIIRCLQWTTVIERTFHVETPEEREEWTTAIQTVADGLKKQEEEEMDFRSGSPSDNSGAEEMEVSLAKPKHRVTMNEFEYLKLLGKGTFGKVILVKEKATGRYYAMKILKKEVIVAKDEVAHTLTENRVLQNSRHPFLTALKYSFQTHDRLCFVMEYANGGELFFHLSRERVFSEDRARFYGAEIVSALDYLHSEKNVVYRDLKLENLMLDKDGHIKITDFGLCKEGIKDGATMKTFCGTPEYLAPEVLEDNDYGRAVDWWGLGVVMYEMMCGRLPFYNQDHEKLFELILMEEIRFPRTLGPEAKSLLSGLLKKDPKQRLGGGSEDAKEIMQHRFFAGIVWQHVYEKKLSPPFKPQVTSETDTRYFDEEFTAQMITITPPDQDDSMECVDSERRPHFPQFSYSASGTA

Row | Structure (SMILES) | pIC50 [1] | pIC50 [2]
1 | C=CC(=O)c1ccccc1 | < 4.00 | 4.91
2 | COC(=O)CC/C=C/C(=O)c1ccccc1 | < 4.00 | 4.86
3 | O=C1C[C@@H](O)[C@@H](C2=CC(=O)c3ccccc3C2=O)O1 | 6.37 | 5.53

Now from value to molecule:

Row | pIC50 [1] | pIC50 [2] | Structure (SMILES)
4 | < 4.00 | 4.30 | COC/C=C/C(=O)c1ccccc1
5 | < 4.00 | 6.55 | C[C@H]1O[C@@H]2CC(=O)O[C@@H]2C2=C1C(=O)c1ccccc1C2=O
